# Assays:
# [1] = biological target: T1, Gastrin/cholecystokinin type B receptor (Rattus norvegicus, UniProt P30553); experiment: In vitro inhibition of [3H]propionyl-CCK-8 binding to rat cerebral cortex membranes at Cholecystokinin type B receptor.; assay type: cell membranes, Membrane
# T1 sequence (P30553 whole entry): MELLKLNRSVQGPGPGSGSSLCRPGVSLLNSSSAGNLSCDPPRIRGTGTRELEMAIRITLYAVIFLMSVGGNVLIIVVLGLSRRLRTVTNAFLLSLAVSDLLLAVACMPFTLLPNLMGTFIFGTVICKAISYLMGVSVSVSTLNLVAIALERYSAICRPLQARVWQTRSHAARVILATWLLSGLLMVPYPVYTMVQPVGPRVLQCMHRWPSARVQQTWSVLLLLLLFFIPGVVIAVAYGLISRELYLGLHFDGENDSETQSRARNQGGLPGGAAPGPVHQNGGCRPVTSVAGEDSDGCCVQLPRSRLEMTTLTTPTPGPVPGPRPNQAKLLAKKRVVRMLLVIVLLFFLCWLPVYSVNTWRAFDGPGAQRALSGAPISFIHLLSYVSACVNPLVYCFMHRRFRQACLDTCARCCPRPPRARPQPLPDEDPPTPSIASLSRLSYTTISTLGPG
# In short: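 Rat cerebral cortex homogenized in 50 mM Tris-HCl pH 7.4 with 5 mM MgCl2 and spun twice (100000g, 35 min, 4 °C). Membranes (0.45 mg protein/tube) incubated with 1 nM [3H]pCCK-8 in the same buffer plus bacitracin 0.2 mg/mL, 60 min at 25 °C. Nonspecific binding defined with 1 μM CCK-8. Seven test concentrations in duplicate, at least three experiments, mean ± SEM.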
# [2] = biological target: T2, Cholecystokinin receptor type A (Rattus norvegicus, UniProt P30551); experiment: In vitro inhibition of [3H]propionyl-CCK-8 binding to rat pancreatic membranes at Cholecystokinin type A receptor.; assay type: cell membranes, Membrane
# T2 sequence (P30551 whole entry): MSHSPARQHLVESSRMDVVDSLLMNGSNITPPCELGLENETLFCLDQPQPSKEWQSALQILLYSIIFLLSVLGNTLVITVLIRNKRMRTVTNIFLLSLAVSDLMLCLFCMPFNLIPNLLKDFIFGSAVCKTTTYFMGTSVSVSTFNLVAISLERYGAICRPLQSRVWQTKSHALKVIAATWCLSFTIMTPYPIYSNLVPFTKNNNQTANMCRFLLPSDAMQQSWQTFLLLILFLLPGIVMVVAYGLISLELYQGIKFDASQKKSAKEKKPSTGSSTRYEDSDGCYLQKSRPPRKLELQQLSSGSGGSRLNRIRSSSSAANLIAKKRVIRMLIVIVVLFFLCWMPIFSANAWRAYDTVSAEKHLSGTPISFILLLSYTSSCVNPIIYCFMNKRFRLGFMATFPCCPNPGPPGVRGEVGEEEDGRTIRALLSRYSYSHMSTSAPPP
# In short: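 Rat pancreas homogenized in Pipes-HCl pH 6.5 with 30 mM MgCl2 and spun twice (50000g, 10 min, 4 °C). Membranes (0.2 mg protein/tube) incubated with 0.5 nM [3H]pCCK-8 in the same buffer plus bacitracin and soybean trypsin inhibitor (0.2 mg/mL each), 120 min at 25 °C. Nonspecific binding defined with 1 μM CCK-8. Seven concentrations in duplicate, ≥3 experiments, mean ± SEM.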
# [3] = species on record: Rattus norvegicus; experiment: Inhibition of CCK-8-stimulated amylase release from pancreatic acinar cells; assay type: functional, cell-based
# In short: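 Pancreatic acini prepared by collagenase digestion (70 U/mL, three 10-min incubations at 37 °C under O2). Acini incubated 30 min at 37 °C under pure O2 with agitation. Amylase release was stimulated by 0.1 nM CCK-8 and expressed as percent of acinar amylase released. Percent inhibition was calculated across increasing drug concentrations, and IC50 is given with a range.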
SMILES,IC50 [1] [µM],IC50 [2] [µM],IC50 [3] [µM]
COC(=O)[C@@H](Cc1ccccc1)NC(=O)[C@@H]1Cc2c([nH]c3ccccc23)[C@H]2C[C@H](NC(=O)OCc3ccccc3)C(=O)N21,> 10,> 1,
NC(=O)[C@H](Cc1ccccc1)NC(=O)[C@@H]1Cc2c([nH]c3ccccc23)[C@H]2C[C@H](NC(=O)OCc3ccccc3)C(=O)N21,> 10,> 1,
O=C(O)C[C@@H](Cc1ccccc1)NC(=O)[C@H]1Cc2c([nH]c3ccccc23)[C@@H]2C[C@@H](NC(=O)OCc3ccccc3)C(=O)N12,> 10,> 1,
COC(=O)[C@@H](Cc1ccccc1)NC(=O)[C@H]1Cc2c([nH]c3ccccc23)[C@@H]2C[C@@H](NC(=O)OCc3ccccc3)C(=O)N12,> 10,> 1,
COC(=O)[C@H](Cc1ccccc1)NC(=O)[C@H]1Cc2c([nH]c3ccccc23)[C@@H]2C[C@@H](NC(=O)OCc3ccccc3)C(=O)N12,5.63,0.45,
NC(=O)[C@@H](Cc1ccccc1)NC(=O)[C@@H]1Cc2c([nH]c3ccccc23)[C@H]2C[C@H](NC(=O)OCc3ccccc3)C(=O)N21,> 10,> 1,
COC(=O)C[C@H](Cc1ccccc1)NC(=O)[C@H]1Cc2c([nH]c3ccccc23)[C@@H]2C[C@@H](NC(=O)OCc3ccccc3)C(=O)N12,> 10,> 1,
O=C(N[C@H]1C[C@@H]2c3[nH]c4ccccc4c3C[C@@H](C(=O)N[C@H](Cc3ccccc3)C(=O)O)N2C1=O)OCc1ccccc1,> 10,0.0546,
O=C(N[C@@H]1C[C@H]2c3[nH]c4ccccc4c3C[C@H](C(=O)N[C@@H](Cc3ccccc3)C(=O)O)N2C1=O)OCc1ccccc1,0.202,0.00173,0.0012
O=C(N[C@@H]1C[C@H]2c3[nH]c4ccccc4c3C[C@H](C(=O)N[C@H](Cc3ccccc3)C(=O)O)N2C1=O)OCc1ccccc1,3.72,> 1,
COC(=O)[C@H](Cc1ccccc1)NC(=O)[C@@H]1Cc2c([nH]c3ccccc23)[C@H]2C[C@H](NC(=O)OCc3ccccc3)C(=O)N21,> 10,0.0475,
O=C(O)C[C@H](Cc1ccccc1)NC(=O)[C@@H]1Cc2c([nH]c3ccccc23)[C@H]2C[C@H](NC(=O)OCc3ccccc3)C(=O)N21,> 10,,
COC(=O)C[C@@H](Cc1ccccc1)NC(=O)[C@H]1Cc2c([nH]c3ccccc23)[C@@H]2C[C@@H](NC(=O)OCc3ccccc3)C(=O)N12,4.91,> 1,
O=C(O)C[C@H](Cc1ccccc1)NC(=O)[C@H]1Cc2c([nH]c3ccccc23)[C@@H]2C[C@@H](NC(=O)OCc3ccccc3)C(=O)N12,> 10,0.0978,
O=C(N[C@H]1C[C@@H]2c3[nH]c4ccccc4c3C[C@@H](C(=O)N[C@@H](Cc3ccccc3)C(=O)O)N2C1=O)OCc1ccccc1,> 10,0.0047,0.006
CN1C(=O)[C@@H](NC(=O)c2cc3ccccc3[nH]2)N=C(c2ccccc2)c2ccccc21 [DEVAZEPIDE],,,0.0025
O=C(O)C[C@@H](Cc1ccccc1)NC(=O)[C@@H]1Cc2c([nH]c3ccccc23)[C@H]2C[C@H](NC(=O)OCc3ccccc3)C(=O)N21,2.7,,
